The source made the active and inactive calls. No cut-off for these calls is given here.

Data set [1] has as its system Pseudomonas aeruginosa. Put plainly: Antimicrobial activity against XDR Pseudomonas aeruginosa PA264 infected in Galleria mellonella larvae assessed as survival rate at 25 mg/kg administered 2 hrs post-inoculation measured after 24 hrs relative to control. The format is functional, organism-based.
The subject of data set [2] is Pseudomonas aeruginosa. As to the kind of experiment: Increase in tetracycline uptake in Pseudomonas aeruginosa PAO1 membrane at 25 uM measured every 1 min for 30 mins by fluorescence based assay. The conditions noted are these: Bacterial membrane. Type of data set: organism-based. The method, boiled down:
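P. aeruginosa PAO1 was grown to OD600 0.6, washed, and resuspended in ¼ volume of 10 mM HEPES, pH 7.2. Cells received varying compound concentrations together with fixed tetracycline. Fluorescence (ex 405 nm, em 535 nm) was recorded every 1 min for 30 min at room temperature. Experiments were done in triplicate and averages reported.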

The subject of data set [3] is Pseudomonas aeruginosa. Put plainly: Disruption of proton gradient in Pseudomonas aeruginosa PAO1 membrane assessed as inhibition of tetracycline uptake at 25 uM measured every 1 min for 30 mins by fluorescence based assay. Type of data set: organism-based. The settings on record: Bacterial membrane.
A short description of data set [4]: Toxicity in Galleria mellonella larvae assessed as tolerability by measuring larvae deaths at 100 mg/kg incubated for 96 hrs relative to control. Type of data set: organism-based. The conditions noted are these: in vivo.
Data set [5] can be described thus: Toxicity in Galleria mellonella larvae assessed as tolerability by measuring larvae deaths at 75 mg/kg incubated for 96 hrs relative to control. The conditions noted are these: in vivo. The format is organism-based.

Regarding COLISTIN [listing 1 of 2 here], in the data set with Pseudomonas aeruginosa [1], the Survival worked out at 0%. In addition, the outcome in the data set on Pseudomonas aeruginosa [2] was Active. Take `N#CC(C#N)=NNc1cccc(Cl)c1`: the inhibition result in the data set with Pseudomonas aeruginosa [3] is “Active”. With COLISTIN [listing 2 of 2 here], the Activity in data set [4] amounted to 90%; in data set [5], 70%.

These data come from ChEMBL document CHEMBL4354800, “Amphiphilic nebramine-based hybrids Rescue legacy antibiotics from intrinsic resistance in multidrug-resistant Gram-negative bacilli” (Eur J Med Chem, 2019).
